# M1 antagonist: blocks the rat M1 muscarinic receptor response to acetylcholine; B-score at 10 µM; CHO-M1 cells, Fluo-4 calcium, ACh EC80 antagonist mode; hits give low values; AID 628; 3.4% of 64,000 active;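 active = calcium fluorescence response, raw or row-and-column corrected B-score, differing from the plate sample mean either way at a set confidence level, mostly lower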
# HEK293 NFkB inh: inhibitors of the PMA/ionomycin-induced NF-kB reporter in HEK293 cells; inhibition, % at 3 µM; HEK-293 NF-kB luciferase reporter, luminescence; 0.21% of 62,000 active; AID 465;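 active = inhibition above the mean of all tested compounds plus 3 SD, cut at about 40% in these data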;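 note: 0% = stimulated DMSO wells and 100% = 10 µM reference inhibitor 5653914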
#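 Material: HEK-293 cells with stable firefly luciferase reporter driven by four HIV NF-kB elements / Also added: PMA plus ionomycin mix as NF-kB-activating stimulus / Compound dosing: 3 µM once, 0.30% DMSO / Times: 1 h pretreatment, 16 h stimulation, 37 °C / Signal: luminescence / Evaluation: per-plate % inhibition versus controls / Benchmarks: DMSO and 10 µM reference inhibitor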
# M1 ag: activates the M1 muscarinic receptor; 3% of 64,000 active; AID 626; CHO-M1 cells, Fluo-4 calcium fluorescence, agonist mode; hits give high values; B-score at 10 µM;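 active = fluorescence rise, raw or as B-score row- and column-corrected plate score, outside the 99.7% band of its plate's samples, either direction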
# D1 allo mod: allosteric modulators of human D1 dopamine receptor. P21728. HEK293 D1, CRE-luciferase, dopamine EC30 potentiation; actives deviate in either direction. B-score at 10 µM. 5.9% of 58,000 active. AID 641;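 active = luminescence count or its row- and column-corrected plate score outside the 99.7% band of the plate's sample wells, on either side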
# Target sequence (P21728 whole entry, looked up): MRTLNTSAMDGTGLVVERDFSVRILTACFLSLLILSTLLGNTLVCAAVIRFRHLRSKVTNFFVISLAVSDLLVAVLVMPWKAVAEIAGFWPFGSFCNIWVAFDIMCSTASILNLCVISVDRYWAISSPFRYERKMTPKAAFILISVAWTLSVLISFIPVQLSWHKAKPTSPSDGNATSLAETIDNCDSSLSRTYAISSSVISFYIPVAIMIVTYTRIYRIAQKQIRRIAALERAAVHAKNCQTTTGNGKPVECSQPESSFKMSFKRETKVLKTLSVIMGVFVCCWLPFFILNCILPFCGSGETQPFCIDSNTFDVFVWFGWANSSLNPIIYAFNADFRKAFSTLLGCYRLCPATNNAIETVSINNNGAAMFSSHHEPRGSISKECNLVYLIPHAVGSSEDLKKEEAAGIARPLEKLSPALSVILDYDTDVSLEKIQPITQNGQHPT
# Jurkat viability: cytotoxic compounds reducing Jurkat cell viability; Jurkat E6.1 viability, ATP luminescence, 48 h; inhibition, % at 4 µM; 1.2% of 56,000 active;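 active = inhibition above the mean inhibition of all tested compounds plus 3 SD, cut at about 28% in these data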
# DAT uptake mod: changed human dopamine transporter uptake under cocaine IC80 | Q01959 | LLC-PK1 hDAT cells, [14C]-dopamine uptake with cocaine IC80; actives deviate in either direction | B-score at 10 µM | 1.3% of 110,000 active | AID 449768;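 active = Z score or B-score, a plate-position-corrected score, falls beyond the plate's 99.7% confidence bounds, in either direction; inactive = both scores lie inside the 99.7% bounds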;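 note: scored against the spread of the other compound wells on the same plate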
# M1 ag confirm: confirmation of rat M1 muscarinic receptor agonists; shares compounds with M1 ag; CHO-M1 cells, Fluo-4 calcium fluorescence, agonist mode; actives lie on both sides; fluorescence change (max-min) at 10 µM; 19% of 1,700 active; AID 1488;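 active = fluorescence change differs from the solvent-only DMSO control mean at a set confidence level in both duplicate runs; inconclusive = differs from solvent-only control mean in just one of two runs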;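 note: an EC20 dose of acetylcholine follows compound addition during the same imaging run; raw fluorescence intensity difference in instrument units with no normalization to controls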
# M4 ag counter: activates rat M4 receptor in counter-screen for M1 agonists. shares compounds with M1 ag. CHO M4/Gqi5 cells, Fluo-4 calcium fluorescence, agonist mode; actives lie on both sides. fluorescence change (max-min) at 10 µM. 9% of 1,700 active;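 active = fluorescence change differing from the plate's solvent-only control wells at 99.7% confidence in both duplicates, whether higher or lower; inconclusive = differs from solvent controls in only one of two duplicates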
# * hit, by the source's call; ? = inconclusive; . = not tested or not shown. An excerpt weighted towards active compounds, which were near 7.6% of everything screened.
SMILES,M1 antagonist,HEK293 NFkB inh,M1 ag,D1 allo mod,Jurkat viability,DAT uptake mod,M1 ag confirm,M4 ag counter
CN1CC=C2C(C#N)=C(N)C(C#N)(C#N)C(c3cccc(Cl)c3Cl)C2C1 (stereo not drawn),0.68,23,64*,-4.7*,-1,-0.72,243*,236*
CC(C)C(=O)Nc1cccc(-c2nc3ccccc3o2)c1,-0.12,-2,1.8,-0.63,-1,0.065,.,.
CC1(C)CC(=O)C=C(Nc2ccccc2NC(=O)c2cnccn2)C1,-1.8*,10,21*,.,.,-1.7,-13,-23
CC1CCc2cccc3c2N1c1cc(C#N)c(C#N)cc1O3 (stereo not drawn),0.029,2,11*,2.8,-8,-0.29,?,-16
CC(C)C1N(S(=O)(=O)c2ccccc2)CCN1S(=O)(=O)c1ccccc1,0.64,15,0.027,-0.18,6,0.61,.,.
CCOC(=O)CNc1c(-c2ccccc2)nc2ccc(Cl)cn12,.,.,.,.,.,-0.023,.,.
COC(=O)c1ccc(OCC2c3cc(OC)c(OC)cc3CCN2C(=O)C2CC2)cc1 (stereo not drawn),-0.099,9,8.7*,0.45,.,2.9,-32*,-47
COc1cc(C)nc(NCc2ccccc2)n1,-0.58,12,-1.1,0.0077,6,-1,.,.
O=C(Nc1cccnc1)c1ccccc1F,-0.064,10,-0.93,-0.13,-8,0.35,.,.
Cc1ccc(-c2cc(C(F)F)nc(N3CCC(C)CC3)n2)cc1,0.71,4,4.2*,2.6,.,-0.12,3.3,-8.7
CN1CCc2c(sc3c2C(=O)NC(c2ccc(-c4cccc(Cl)c4)o2)N3)C1 (stereo not drawn),-1.1,7,14*,.,-2,0.061,14,-14
Cn1c(=O)c2c(nc(Br)n2Cc2ccc3ccccc3c2)n(C)c1=O,0.023,.,-1.4,.,.,-0.92,.,.
CCOc1ccc(C2C=C(c3ccccc3)Nc3ncnn32)cc1 (stereo not drawn),-2.3,.,25*,.,.,0.45,202*,150
c1ccc(N2CCN(c3nc4ccccc4n4nnnc34)CC2)cc1,0.11,8,17*,0.65,7,-0.21,?,?
CCN1CCN(Cc2ccccc2NC(=O)Nc2ccc(C)cc2)CC1,-1,-5,-0.46,-2.3,-10,-0.33,.,.
COc1ccc(C(c2sc3nc(C)nn3c2O)N2CCN(CCO)CC2)cc1OC (stereo not drawn),0.0093,11,-0.38,0.17,4,-1.2,.,.
O=C(Nc1cccc(-c2cn3cccnc3n2)c1)c1ccc2c(c1)OCO2,0.72,11,3*,0.036,.,-1.3,?,?
CC(CN1CCOCC1)(NS(=O)(=O)c1ccccc1)c1ccccc1 (stereo not drawn),-0.089,9,18*,-0.4,-2,-0.8,?,-37
COc1ccccc1N1CCN(CCCNC(=O)Nc2ccccc2C)CC1,0.11,10,-0.91,.,.,-1.3,.,.
Cc1ccc(/C=c2\s/c(=C(/C#N)C(=O)N3CCCC3)n(Cc3ccco3)c2=O)s1,-0.088,15,3*,1.3,2,0.042,2,3.2
C=CCSc1nc2sc(C)c(C)c2c(=O)n1CC=C,.,.,.,.,.,1.4,.,.
CCOC(=O)C1CCCN(C(=O)c2ccc(CS(=O)(=O)c3ccc(C)cc3)o2)C1 (stereo not drawn),0.7,11,34*,-0.63,3,-0.012,261*,-15
CN1CCN(c2oc(-c3ccco3)nc2S(=O)(=O)c2ccccc2)CC1,0.16,10,0.25,-1.7,0,-0.25,.,.
Cc1c(C(=O)O)c(=S)sn1CCOc1ccccc1,0.34,.,-0.033,.,.,-0.53,.,.
CC(C1CC2CCC1C2)n1c(COc2ccccc2F)nnc1SCC(N)=O (stereo not drawn),.,.,.,.,.,0.14,.,.
CCOC(=O)C1CCN(c2c(N3CCCC(C(=O)OCC)C3)c(=O)c2=O)CC1 (stereo not drawn),-0.13,5,27*,0.042,-2,-0.83,38,?
CS/C(=N\S(=O)(=O)c1cccs1)Nc1ccc(N2CCOCC2)cc1,-0.0084,23,-0.61,1.4,.,1.2,.,.

# High-throughput results deposited in PubChem BioAssay by several laboratories.
